Source: ChEMBL document CHEMBL4513216, “Probing the Open Global Health Chemical Diversity Library for Multistage-Active Starting Points for Next-Generation Antimalarials” (ACS Infect Dis, 2020)

test: Toxicity liver stage against HepG2, at 10uM; format: cell-based; set-up: test concentration 10 uM, cell line HepG2-A16-CD81EGFP; settings: human, HepG2-A16-CD81EGFP cells; read-out: INHIBITION
Procedure, shortened: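 Uninfected HepG2-A16-CD81EGFP cells, 3 × 10^3 per well, 1536-well, plated on prespotted compound at 10 μM final, parasite-free screening media added to match infected plates; puromycin 10 μM positive, DMSO 0.5% negative; run in parallel with 48 h PbLuc assay at 37 °C, 5% CO2; viability by CellTiter-Glo luminescence, normalized to controls.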

Row | SMILES | cytotoxicity at 10 µM [%]
1 | CCN(CCn1cccn1)Cc1nc(-c2ccc(F)cc2)oc1C | 1.07
2 | CC(C)c1nc2n(n1)CC(NCc1nc(-c3ccccn3)no1)CC2 (stereo not drawn) | -5.08
3 | Cc1nc(CN2CCN(C(=O)c3sccc3C3CC3)CC2)cs1 | 3.61
4 | Cc1nn(-c2ccccc2)c(C)c1CC(=O)NC1CC(=O)N(C)C1 (stereo not drawn) | 6.08
5 | Cc1oncc1C(=O)NCC(c1ccccc1Cl)N1CCOCC1 (stereo not drawn) | 10.7
6 | Cc1ccc(C2CCCN2Cc2nc3c(cnn3C)c(=O)[nH]2)cc1C (stereo not drawn) | -0.858
7 | CN(C(=O)c1ccn(C)n1)[C@@H]1CCC[C@@H](Oc2ccccc2)[C@@H]1O | -10.3
8 | Cc1ccc(N2CCCC3(CCN(C(=O)C4CC4)C3)C2)nn1 (stereo not drawn) | -109
9 | COc1ncnc(N(C)C)c1NC(=O)c1cscc1C | -1.7
10 | CS(=O)(=O)N1CCC(CNc2c(Cl)cccc2C#N)CC1 | -6.67
11 | O=C1[C@H]2CN(CC3CC3)C[C@H]2CN1c1ccsc1 | 2.88
12 | CC(=O)N1CCC(c2nccnc2-c2ccc(F)c(F)c2)CC1 | -19.1
13 | Cc1nn(C)c(N2CCOCC2)c1CNCc1ccc(Cl)s1 | 4.09
14 | COCc1cncc2c1CCN(Cc1cccnc1)C2 | 3.91
15 | Cc1ccc2c(c1)C(=O)NCC1(CCN(C(=O)c3cc(C)no3)CC1)O2 | -20.8
16 | COC(=O)[C@H](CC(C)C)NC(=O)c1snnc1-c1ccc(OC)cc1 | 10.1
17 | COc1cccc(CNc2nnc(C(C)(C)C)o2)c1OC | -0.508
18 | Cc1ccc(CN2CCC[C@@H]3CN(C(=O)c4ccco4)C[C@@H]32)s1 | -1.05
19 | CN1CCN(c2cc(CNC(=O)c3cnccn3)ccn2)CC1 | -8.92
20 | Cc1nc(CN2CCOC(CNc3cccnn3)C2)oc1C (stereo not drawn) | -7.94
21 | CCN(C)c1ccc(C(=O)N(CCOC)Cc2ccccn2)cc1 | -3.96
22 | COc1cccc(S(=O)(=O)CCNC2CCc3ncnn3C2)c1 (stereo not drawn) | 2.53

Row | SMILES | cytotoxicity at 10 µM [%]
23 | O=C(c1cc2c(s1)CCC2)N1CCCC(c2cnccn2)C1 (stereo not drawn) | -1.67
24 | CCNC(=O)CN1CCN(c2ccnc3c(F)ccc(F)c23)CC1 | 11.7
25 | Cc1cnc(C(=O)N2CCN(C(=O)C(C)C)[C@@H]3CS(=O)(=O)C[C@@H]32)cn1 | 7.91
26 | Cc1nn(C)c(C)c1C1COCCN1C(=O)CC(C)(C)C (stereo not drawn) | -5.07
27 | CN(C)C(C(=O)NCC1(O)CCCCC1)c1c(F)cccc1F (stereo not drawn) | -5.52
28 | N#Cc1ccccc1C(=O)N1C[C@@H](CN2CCOCC2)[C@@H](CO)C1 | -1.06
29 | Cc1nc(C)n(C2CCCN(C(=O)CCCc3ccccn3)C2)n1 (stereo not drawn) | -0.586
30 | Cc1ccc(F)c(C(=O)N2C[C@@H](C(=O)O)[C@H](c3ccncc3)C2)c1Cl | -2.37
31 | N#CC1(C(=O)N2CCN(c3nccs3)CC2)CCCCC1 | -8.24
32 | COCC1CCCCN1C(=O)c1cc(Cn2ccc3ccccc32)[nH]n1 (stereo not drawn) | -3.54
33 | N#CCCN(Cc1ccco1)C(=O)COC1CCCCC1 | 6.35
34 | Cn1ccc(C(=O)NC2CCC23CCN(C(=O)N2CCCC2)CC3)c1 (stereo not drawn) | 2.01
35 | C[C@@H]1C[C@H]2CN(C(=O)c3ccncn3)C[C@H]2O1 | 0.748
36 | COc1ccc2c(c1)C(C(=O)N(C)CCn1ccnc1C)CC(=O)N2 (stereo not drawn) | -44.8
37 | Cc1ccc(C(=O)NC2CCN(CC(=O)N(C)c3ccccc3)CC2)o1 | -3.73
38 | COc1ccc(C(C)N(C)Cc2c(C(C)C)[nH]c3ncccc23)cc1 (stereo not drawn) | -7.99
39 | CN(C)S(=O)(=O)NCc1nn(CCN2CCCC2)c(=O)c2ccccc12 | -6.88
40 | CC(C)CC(CCO)CNC(=O)N1CC(C)(C)C1(C)C (stereo not drawn) | -2.48
41 | Cc1nc(NCCc2ccc(Cl)cc2)cc(C(=O)N2CCOCC2)n1 | -4.78
42 | O=C(COc1coc(CN2CCCCC2)cc1=O)NCc1ccccc1 | -7.25
43 | Cn1ncc2c1NC(=O)CC2c1cc2c(cc1Cl)OCO2 (stereo not drawn) | 55.6
44 | CCOCCN1CCN(CCC(=O)N2CCCCC2)CC1 | -7.71

Row | SMILES | cytotoxicity at 10 µM [%]
45 | CC(C)NC(=O)N1CCCC2(CCN(c3ccccc3)C2=O)C1 (stereo not drawn) | -2.22
46 | COc1ccc(Cc2cccc(C3CCN(C)CC3)n2)cc1 | 0.153
47 | O=C1C[C@@H]2CC[C@H](CN1)N2C(=O)CCc1ccc2c(c1)OCO2 | -5
48 | O=C(C1CN(CC2CC2)CC12CCOCC2)N1CCCC1 (stereo not drawn) | 7.28
49 | O=C(Cc1ccccn1)N1CCc2c(O)nc(-c3cnccn3)nc2C1 | -27
50 | COCCN1C(=O)C2(CCC(C(=O)Nc3ccccn3)CC2)N=C1C (stereo not drawn) | 10.7
51 | CN(C)CC1CN(c2cnc3ccccc3n2)CCO1 (stereo not drawn) | -9.93
52 | c1ccc(CN2C[C@@H]3COC[C@]3(COCc3ccncc3)C2)nc1 | -76.1
53 | O=C1CCC2(CCCN(Cc3nnc(C4CC4)o3)C2)CN1CCO (stereo not drawn) | 5.14
54 | Cc1nc(CN2CCCC(NCc3sccc3C)C2)no1 (stereo not drawn) | -2.85
55 | CC(=O)c1cccc(NC(=O)N(CCO)C2CCc3ccccc32)c1 (stereo not drawn) | -3.01
56 | CS(=O)(=O)NC1CCN(C(=O)NCc2cccnc2)CC1 | 0.796
57 | Cc1noc(C)c1CN1CCOC2(CCCN(c3nncs3)C2)C1 (stereo not drawn) | -2.82
58 | O=C(Cc1ccccc1)C1CCCN(Cc2cncn2C2CCCC2)C1 (stereo not drawn) | -1.11
59 | Cc1cc(C)c2c(c1)C1(CC(=O)Nc3c1cnn3C(C)C)C(=O)N2 (stereo not drawn) | -2.51
60 | Cc1nn(C)c(N2CCOCC2)c1CNCc1ccnc(N(C)C)c1 | 1.97
61 | CCOC(=O)N1CCN(C(=O)c2sc(-c3ccccc3F)nc2C)CC1 | 20
62 | COCC1CN(c2ccc(Cl)cc2C#N)CCO1 (stereo not drawn) | 11.1
63 | c1ccc(-c2cnc(CN3CCCC3Cn3cccn3)o2)cc1 (stereo not drawn) | -13.6
64 | CC1(C)Cc2nc(C(C)(C)C)ncc2C(NC(=O)Cc2nnn[nH]2)C1 (stereo not drawn) | -3.67
65 | CCNC(=O)C1CCN(Cn2nc(-c3ccc(F)cc3)oc2=O)CC1 | -4.71
66 | CC(C)Cc1noc(CN2CCCC(CNS(N)(=O)=O)C2)n1 (stereo not drawn) | -4.88

Row | SMILES | cytotoxicity at 10 µM [%]
67 | CN(Cc1n[nH]c2c1CCCC2)c1nc(C2CC2)nc2c1CCNCC2 | -10.3
68 | c1ccc(COc2ccccc2NC2CCOCC2)nc1 | 2.2
69 | CC(C1CCN(C(=O)c2coc(CN3CCOCC3)c2)CC1)N(C)C (stereo not drawn) | -4.07
70 | O=C(O)c1ccc(S(=O)(=O)Nc2cnn(CC(F)(F)F)c2)cc1 | -7.52
71 | Cc1cnccc1CN(C)C(=O)C(C)(C)NC(=O)c1cccs1 | 6.89
72 | COCCC(=O)N1C[C@@H](c2ccc(F)c(F)c2)[C@@]2(CCCC(=O)N2)C1 | -9.06
73 | Cc1ccc2oc(CNC(C)c3nnc4n3CCCC4)cc2c1 (stereo not drawn) | -17.9
74 | CN(C)c1cc2c(nn1)CCN(C(=O)c1cc3ccccc3[nH]c1=O)C2 | 3.99
75 | CC(=O)Nc1nc2c(s1)C1(CCCC1)Nc1ccccc1S2 | -9.99
76 | Cc1noc([C@@H]2C[C@@H]3CCN(CC4CC4)C[C@H]3O2)n1 | -139
77 | CN(C)S(=O)(=O)N1C[C@@H]2CN(Cc3ccoc3)CCO[C@@H]2C1 | 12.2
78 | CC(C)(C)n1ncc2c(=O)[nH]c(NC3CC=CC3)nc21 | 1.68
79 | CC(C)c1nn(C)c(N(C)C)c1CNCc1ccc(CO)c(F)c1 | -5.4
80 | Cc1cc(C)cc(N(C)S(=O)(=O)c2cc(C(=O)O)cs2)c1 | -10.4
81 | Cc1noc(C)c1CN1CC[C@H]2C[C@@H](c3ccncn3)O[C@@H]2C1 | -3.04
82 | Cc1ccsc1CNC(=O)CCc1c(C)nc2cc(O)nn2c1C | -7.01
83 | CCn1c(C2CCCN(Cc3ccc(OC)c(C)c3C)C2)nn(C)c1=O (stereo not drawn) | 5.52
84 | CN1CC(NC(=O)CCCc2cc(Cl)sc2Cl)CCC1=O (stereo not drawn) | -5.01
85 | c1cnn(CCN2CCOC(Cn3cccn3)C2)c1 (stereo not drawn) | -10.3
86 | Cc1cccc(N2CCN(C(=O)CNCCn3cc(C)cn3)CC2)c1 | -2.83
87 | CC(=O)NC1CCN(c2cc(-c3ccccc3)nc3c(C)c(C)nn23)C1 (stereo not drawn) | -3.98
88 | CC(C)(O)CCc1ccc(C(=O)N2CCN(CC3CCCC3)CC2)cc1 | 12.4

Row | SMILES | cytotoxicity at 10 µM [%]
89 | CN(C)S(=O)(=O)N1CCN(c2ccnc(N3CCCCC3)n2)CC1 | -1.48
90 | NC(=O)N1CC[C@H]2CO[C@H](CNC(=O)c3ccnnc3)[C@H]2C1 | -4.7
91 | CC(CNC(=O)CCc1ccco1)N1CCc2sccc2C1 (stereo not drawn) | 4.35
92 | CC(C)(C)c1nc(CNC2CCCN(c3cccnn3)C2)no1 (stereo not drawn) | 4.93
93 | CN(C)C(=O)c1cn[nH]c1C1CCCN1Cc1cncn1C (stereo not drawn) | -1.89
94 | CN(C)C(=O)N1CCN(C(=O)c2ccn3cncc3c2)CC1 | -9.96
95 | O=C(Cn1cccn1)NCC1CCN(Cc2cc3ccccc3[nH]2)C1 (stereo not drawn) | 7.11
96 | c1ccc(OC[C@]23COC[C@H]2CN(C2CCOCC2)C3)nc1 | -2.6
97 | O=C(NC[C@H]1OC[C@@H](NCc2ccc(F)cc2)[C@@H]1O)N1CCOCC1 | 1.17
98 | Nc1cc(CCCNC(=O)NC2CCCC2)nn1-c1ccccc1 | -18.9
99 | CCOCC(=O)N1CCC(c2cc3ncccc3c(O)n2)CC1 | -30.1
100 | CS(=O)(=O)Cc1ccc(NC(=O)c2cccnc2)cc1F | -1.53
101 | O=S1(=O)c2ccccc2C(O)CN1CCO (stereo not drawn) | 2.37
102 | COc1cncc(N2CCN(Cc3ccncc3Cl)CC2)n1 | 1.66
103 | CN(C)C(=O)COCc1cncc2c1CCN(C1CCOCC1)C2 | 9.66
104 | COCCN1CCc2ccc(=O)n(Cc3csc(C)n3)c2CC1 | 4.68
105 | CN(C)c1nc2c(c(=O)[nH]1)CCN(C(=O)c1ccc(=O)[nH]c1)C2 | 10.2
106 | CC(=O)Nc1nc(C2CCN(C(=O)c3ccncc3)CC2)cs1 | -9.44
107 | Cc1ccc(CNC2(Cc3cc(C(C)(C)O)on3)COC2)o1 | -1.18
108 | CCCC1(CO)CCCN(C(=O)CNC(N)=O)C1 (stereo not drawn) | 0.83
